Laboratory results: ChEMBL document CHEMBL1773010, “Cytotoxic and apoptosis-inducing activities of limonoids from the seeds of Azadirachta indica (neem)” (J Nat Prod, 2011)

Experiments:
Format in all cases: functional, cell-based
[1] = Cytotoxicity against human AZ-521 cells assessed as cell viability after 48 hrs by MTT assay; details: AZ-521, 48 h
Procedure, shortened: (§1)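 Cells seeded at 3 × 10^3 per well and exposed to compounds from 1 × 10^-4 to 1 × 10^-6 M for 48 h. MTT was then added for 3 h, formazan dissolved in 0.04 M HCl in 2-propanol, and absorbance read at 570 nm against 630 nm. IC50 is the concentration giving 50% growth inhibition, from triplicate assays.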

A549 = experiment: Cytotoxicity against human A549 cells assessed as cell viability after 48 hrs by MTT assay; details: A549, 48 h; procedure, shortened: as §1
HL-60 = experiment: Cytotoxicity against human HL60 cells assessed as cell viability after 48 hrs by MTT assay; details: HL-60, 48 h; procedure, shortened: as §1
SK-BR-3 = experiment: Cytotoxicity against human SK-BR-3 cells assessed as cell viability after 48 hrs by MTT assay; details: SK-BR-3, 48 h; procedure, shortened: as §1
[2] = Cytotoxicity against human CRL1579 cells assessed as cell viability after 48 hrs by MTT assay; procedure, shortened: as §1

Structure (SMILES) | IC50 [1] | IC50 (A549) | IC50 (HL-60) | IC50 (SK-BR-3) | IC50 [2]
CC1(C)C(=O)C=C[C@]2(C)[C@H]3CC[C@]4(C)C(=CC(=O)O[C@@]4(O)c4ccoc4)[C@]3(C)[C@H](O)C[C@@H]12 | > 20 µM | > 20 µM | > 20 µM | > 20 µM | > 20 µM
CC(=O)O[C@@H]1C[C@H]2C(C)(C)C(=O)C=C[C@]2(C)[C@H]2CC[C@]3(C)C(=CC(=O)O[C@]3(O)c3ccoc3)[C@@]21C [NIMOLICINOL] | > 20 µM | > 20 µM | > 20 µM | > 20 µM | > 20 µM
COC(=O)C[C@H]1[C@]2(C)C3=C(C)[C@H](c4ccoc4)C[C@H]3O[C@@H]2[C@H](O)[C@@H]2[C@]1(C)C(=O)C=C[C@@]2(C)C(=O)OC [DEACETYLNIMBIN] | > 20 µM | > 20 µM | 11.6 µM | > 20 µM | > 20 µM
C/C=C(\C)C(=O)O[C@@H]1C[C@H](O)[C@]23CO[C@H](C(=O)OC)[C@H]2[C@](C)([C@]24O[C@@]2(C)[C@H]2C[C@@H]4O[C@@H]4OC=C[C@@]42O)[C@H](O)[C@@H]2OC[C@@]1(C(=O)OC)[C@H]23 [AZADIRACHTIN B] | > 20 µM | > 20 µM | > 20 µM | > 20 µM | > 20 µM
CC(=O)O[C@@H]1C[C@H]2C(C)(C)C(=O)C=C[C@]2(C)[C@H]2CC[C@]3(C)C(=CC(=O)[C@H]3c3ccoc3)[C@@]21C [AZADIRADIONE] | > 20 µM | > 20 µM | 14.7 µM | 15.9 µM | > 20 µM
C/C=C(/C)C(=O)O[C@H]1C[C@@H](OC(C)=O)[C@@]2(C)CO[C@H]3[C@H]4O[C@@H]5CC(=O)C(C)=C5[C@@]4(C)[C@H](CC(=O)OC)[C@]1(C)[C@@H]32 | > 20 µM | > 20 µM | > 20 µM | > 20 µM | > 20 µM
CC(=O)O[C@@H]1C[C@H]2C(C)(C)C(=O)C=C[C@]2(C)[C@H]2CC[C@@]3(C)OC(=O)C=C3[C@@]21C | > 20 µM | > 20 µM | > 20 µM | > 20 µM | > 20 µM
CC(=O)O[C@@H]1C[C@H]2C(C)(C)C(=O)C=C[C@]2(C)[C@H]2CC[C@]3(C)C(=CC(=O)[C@@H]3c3ccoc3)[C@@]21C [17-EPIAZADIRADIONE] | > 20 µM | > 20 µM | 12.6 µM | > 20 µM | > 20 µM
COC(=O)C[C@H]1[C@]2(C)C3=C(C)[C@H](c4ccoc4)C[C@H]3O[C@@H]2[C@H](OC(C)=O)[C@@H]2[C@]1(C)C(=O)C=C[C@@]2(C)O | > 20 µM | > 20 µM | > 20 µM | > 20 µM | > 20 µM
CCC(C)C(=O)O[C@H]1C[C@@H](OC(C)=O)[C@@]2(C(=O)OC)CO[C@H]3[C@@H](O)[C@@](C)([C@]45O[C@@]4(C)C4CC5O[C@@H]5C[C@H](OC)C[C@]45O)[C@@H]4[C@@H](C(=O)OC)OC[C@@]14[C@@H]32 (some centres undefined) [VEPAOL] | > 20 µM | > 20 µM | > 20 µM | > 20 µM | > 20 µM
CC(=O)O[C@@H]1C[C@H]2C(C)(C)C(=O)C=C[C@]2(C)[C@H]2CC[C@]3(C)C(=CC(=O)[C@H]3C3=CCOC3=O)[C@@]21C [AZADIRADIONOLIDE] | > 20 µM | > 20 µM | > 20 µM | 11.5 µM | > 20 µM
CC(=O)O[C@@H]1C[C@H]2C(C)(C)C(=O)C=C[C@]2(C)[C@H]2CC[C@]3(C)C(=CC(=O)[C@@]3(O)c3ccoc3)[C@@]21C [17-HYDROXYAZADIRADIONE] | > 20 µM | > 20 µM | 12.4 µM | > 20 µM | > 20 µM
COC(=O)C[C@H]1[C@]2(C)C3=C(C)[C@H](c4ccoc4)C[C@H]3O[C@@H]2[C@@H]2OC[C@]3(C)[C@H](OC(C)=O)C[C@H](OC(=O)/C=C/c4ccccc4)[C@@]1(C)[C@@H]23 [OHCHININ ACETATE] | > 20 µM | > 20 µM | 9.9 µM | > 20 µM | > 20 µM
CC1(C)C(=O)C=C[C@]2(C)[C@H]3CC[C@@]4(C)[C@H](c5ccoc5)OC(=O)[C@H]5O[C@]54[C@]3(C)[C@H](O)C[C@@H]12 [DEACETYLGEDUNIN] | 16.9 µM | > 20 µM | > 20 µM | 12 µM | > 20 µM
CC(=O)O[C@@H]1C[C@H]2C(C)(C)C(=O)C=C[C@]2(C)[C@H]2CC[C@]3(C)C(=CC(=O)[C@]3(O)c3ccoc3)[C@@]21C | > 20 µM | > 20 µM | > 20 µM | > 20 µM | 19.1 µM
CC1(C)C(=O)C=C[C@]2(C)[C@H]3CC[C@]4(C)C(=CC(=O)[C@H]4c4ccoc4)[C@]3(C)[C@H](O)C[C@@H]12 [NIMBOCINOL] | > 20 µM | > 20 µM | > 20 µM | > 20 µM | > 20 µM

Structure (SMILES) | IC50 [1] | IC50 (A549) | IC50 (HL-60) | IC50 (SK-BR-3) | IC50 [2]
O=c1[nH]cc(F)c(=O)[nH]1 [FLUOROURACIL] | > 20 µM | > 20 µM | 9.1 µM | > 20 µM | > 20 µM
CC=C(C)C(=O)O[C@@H]1[C@@H]2OC[C@]3(C)[C@H](OC(C)=O)C[C@H](O)[C@](C)([C@H]4CC[C@@](C)([C@@H](C)[C@H]5COC(=O)C5)C[C@]14C)[C@@H]23 | > 20 µM | > 20 µM | > 20 µM | > 20 µM | > 20 µM
CC(=O)O[C@@H]1C[C@H]2C(C)(C)C(=O)C=C[C@]2(C)[C@H]2CC[C@]3(C)C(=C(O)C(=O)[C@H]3c3ccoc3)[C@@]21C | > 20 µM | > 20 µM | > 20 µM | > 20 µM | > 20 µM
CC(=O)O[C@@H]1C[C@H]2C(C)(C)C(=O)C=C[C@]2(C)[C@H]2CC[C@@]3(C)C(c4ccoc4)=C(O)C(=O)[C@H]3[C@@]21C | > 20 µM | > 20 µM | > 20 µM | > 20 µM | > 20 µM
CC(=O)O[C@H]1C[C@@H](OC(C)=O)[C@@]2(C)CO[C@@H]3[C@@H](O)[C@@]4(C)C5=CC[C@@H](c6ccoc6)[C@]5(C)CC[C@@H]4[C@]1(C)[C@@H]32 | 14.8 µM | > 20 µM | 15.3 µM | > 20 µM | > 20 µM
CC(=O)O[C@@H]1C[C@H]2C(C)(C)C(=O)C=C[C@]2(C)[C@H]2CC[C@@]3(C)[C@H](c4ccoc4)C(=O)[C@H]4O[C@]43[C@@]21C [EPOXYAZADIRADIONE] | > 20 µM | > 20 µM | 9.3 µM | 12.3 µM | > 20 µM
CC(=O)O[C@@H]1C[C@H]2C(C)(C)C(=O)C=C[C@]2(C)[C@H]2CC[C@]3(C)C(=CC[C@H]3[C@H]3COC(=O)C3)[C@@]21C | > 20 µM | > 20 µM | > 20 µM | > 20 µM | > 20 µM
CC(=O)O[C@@H]1C[C@H]2C(C)(C)C(=O)C=C[C@]2(C)[C@H]2CC[C@]3(C)OC(=O)C=C3[C@@]21C | > 20 µM | > 20 µM | > 20 µM | > 20 µM | > 20 µM
CCC(C)C(=O)O[C@H]1C[C@@H](OC(C)=O)[C@@]2(C)CO[C@H]3[C@H]4O[C@@H]5C[C@@H](c6ccoc6)C(C)=C5[C@@]4(C)[C@H](CC(=O)OC)[C@]1(C)[C@@H]32 (some centres undefined) | > 20 µM | > 20 µM | 17.1 µM | > 20 µM | > 20 µM
C/C=C(/C)C(=O)O[C@H]1C[C@@H](O)[C@@]2(C)CO[C@H]3[C@H]4O[C@@H]5C[C@@H](c6ccoc6)C(C)=C5[C@@]4(C)[C@H](CC(=O)OC)[C@]1(C)[C@@H]32 | > 20 µM | > 20 µM | > 20 µM | > 20 µM | > 20 µM
CC(=O)O[C@@H]1C[C@H]2C(C)(C)C(=O)C=C[C@]2(C)[C@H]2CC[C@@]3(C)[C@H](c4ccoc4)OC(=O)[C@H]4O[C@]43[C@@]21C [GEDUNIN] | 16.9 µM | > 20 µM | 5.9 µM | 8.3 µM | > 20 µM
CC(=O)O[C@@H]1C[C@H]2C(C)(C)C(=O)C=C[C@]2(C)[C@H]2CC[C@@]3(C)CC(=O)C=C3[C@@]21C [DESFURANOAZADIRADIONE] | > 20 µM | > 20 µM | 19.8 µM | > 20 µM | > 20 µM
C/C=C(/C)C(=O)O[C@H]1C[C@@H](OC(C)=O)[C@@]2(C)CO[C@H]3[C@H]4O[C@@H]5C[C@@H](c6ccoc6)C(C)=C5[C@@]4(C)[C@H](CC(=O)OC)[C@]1(C)[C@@H]32 [SALANNIN] | > 20 µM | > 20 µM | > 20 µM | > 20 µM | > 20 µM
CC1(C)C(=O)C=C[C@]2(C)[C@H]3CC[C@]4(C)C(=CC(=O)[C@H]4c4ccoc4)[C@]3(C)[C@H](OC(=O)c3ccccc3)C[C@@H]12 | > 20 µM | > 20 µM | 5.3 µM | > 20 µM | 4 µM
COC(=O)C[C@H]1[C@]2(C)C3=C(C)[C@H](c4ccoc4)C[C@H]3O[C@@H]2[C@H](OC(C)=O)[C@@H]2[C@]1(C)C(=O)C=C[C@@]2(C)C(=O)OC [NIMBIN] | > 20 µM | > 20 µM |  | > 20 µM | 15.9 µM
